In ChEMBL document CHEMBL3272008, “Synthesis and biological actions of 2-substituted quinolizidines” (J Med Chem, 1976):
Calls of active or inactive are those of the source. The rule behind the calls is not given here.

Key:
Rattus norvegicus [1] = experiment: Reduction in respiratory rate in Wistar rat at 50 mg/kg, ip; assay type: functional, organism-based; set-up: dose 50 mg/kg
In short: (§1)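 Male Wistar rats (175–225 g) dosed ip (vehicle dilute NaH2PO4 in water). Gross behaviour observed; respiratory rate, heart rate, rectal temperature and pupil size measured. Three treated rats per dose compared with one control.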

Mus musculus [2] = experiment: Depression of spontaneous motor activity in Swiss-Webster mouse at 100 mg/kg, ip by photocell cage test relative to control; assay type: functional; details: route intraperitoneal
In short: (§2)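 Spontaneous activity in three photocell cages: two mice given the same ip dose placed per cage 10 min after rotarod start; 15-min count begun 5 min after placement. Each dose run in factorial design across all three cages to offset unit sensitivity. Counts expressed as % of control; Student's t test, p < 0.05.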

Rattus norvegicus [3] = experiment: Reduction in body temperature in Wistar rat at 50 mg/kg, ip relative to control; assay type: functional; details: route intraperitoneal; in short: as §1
Rattus norvegicus [4] = experiment: Reduction in heart rate in Wistar rat at 50 mg/kg, ip; assay type: functional, organism-based; set-up: dose 50 mg/kg; in short: as §1
Mus musculus [5] = experiment: Depression of forced motor activity in Swiss-Webster mouse at 100 mg/kg, ip after 30 mins by rotarod test relative to control; assay type: functional; details: route intraperitoneal
In short: (§3)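 Rotarod in mice: rod at 4 rpm for 30 sec, 6 rpm next 30 sec, then stepped up every 30 sec (max 50 rpm) until fall. Six mice at a time, four trials (two per day, 4–6 hr apart, two consecutive days); vehicle or compound ip 30 min before fourth trial. Time on rod as % of control; Student's t test, p < 0.05.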

Rattus norvegicus [6] = experiment: Depression of motor activity in Wistar rat at 50 mg/kg, ip after 1 to 5 hrs; assay type: functional, organism-based; set-up: dose 50 mg/kg; in short: as §1
Mus musculus [7] = experiment: Depression of spontaneous motor activity in Swiss-Webster mouse at 50 mg/kg, ip by photocell cage test relative to control; assay type: functional; details: route intraperitoneal
In short: (§4)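 Compound was dissolved in minimal 1.5 M NaH2PO4, diluted with water and given ip. Two mice given the same dose went into each of three photocell actophotometer cages 10 min after the rotarod test started. Counts were taken over 15 min, starting 5 min after placement. A factorial design across cages cancelled differences between units. Results were given as % of control, with significance by Student's t test (p < 0.05).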

Mus musculus [8] = experiment: Depression of forced motor activity in ip dosed Swiss-Webster mouse after 30 mins by rotarod test relative to control; assay type: functional, organism-based
In short: (§5)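 Mice were dosed ip with vehicle or compound dissolved in a minimum of 1.5 M NaH2PO4 and diluted with water. On the rotarod, speed was 4 rpm for 30 sec, then 6 rpm for 30 sec, then increased every 30 sec up to a maximum of 50 rpm until the fall. Each mouse had four trials, two per day on two consecutive days, spaced 4–6 hr apart. The fourth trial was run 30 min after dosing. The read-out was trial time (sec) as % of control, with significance by Student's t test (p < 0.05).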

Mus musculus [9] = experiment: Depression of forced motor activity in Swiss-Webster mouse at 25 mg/kg, ip after 30 mins by rotarod test relative to control; assay type: functional; details: route intraperitoneal; in short: as §5
Mus musculus [10] = experiment: Depression of forced motor activity in Swiss-Webster mouse at 50 mg/kg, ip after 30 mins by rotarod test relative to control; assay type: functional; details: route intraperitoneal; in short: as §5
[11] = Acute toxicity in ip dosed Swiss-Webster mouse administered as single dose after 7 days; assay type: organism-based; details: in vivo
In short: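 Mice given a single ip dose at each of four dose levels; lethality followed over 7 days; LD50 with 95% confidence limits estimated by the method of Weil. Compounds dissolved in minimal 1.5 M NaH2PO4, diluted with water; haloperidol in minimal 50% (w/v) tartaric acid-water.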

Mus musculus [12] = experiment: Depression of spontaneous motor activity in Swiss-Webster mouse at 25 mg/kg, ip by photocell cage test relative to control; assay type: functional; details: route intraperitoneal; in short: as §4
Rattus norvegicus [13] = experiment: Reduction in ptosis in Wistar rat at 50 mg/kg, ip after 1 to 5 hrs; assay type: functional, organism-based; set-up: dose 50 mg/kg; in short: as §1
Mus musculus [14] = experiment: Depression of spontaneous motor activity in ip dosed Swiss-Webster mouse by photocell cage test relative to control; assay type: functional, organism-based; in short: as §4
Rattus norvegicus [15] = experiment: Increase in pupil size in Wistar rat at 50 mg/kg, ip; assay type: functional, organism-based; set-up: dose 50 mg/kg; in short: as §1
Mus musculus [16] = experiment: Depression of spontaneous motor activity in Swiss-Webster mouse at 12.5 mg/kg, ip by photocell cage test relative to control; assay type: functional; details: route intraperitoneal; in short: as §4
Mus musculus [17] = experiment: Depression of forced motor activity in Swiss-Webster mouse at 12.5 mg/kg, ip after 30 mins by rotarod test relative to control; assay type: functional; details: route intraperitoneal; in short: as §5
Mus musculus [18] = experiment: Depression of forced motor activity in Swiss-Webster mouse at 5 mg/kg, ip after 30 mins by rotarod test relative to control; assay type: functional; details: route intraperitoneal; in short: as §3
Rattus norvegicus [19] = species: Rattus norvegicus; experiment: Increase in heart rate in Wistar rat; assay type: functional, organism-based; in short: as §1
Mus musculus [20] = experiment: Depression of spontaneous motor activity in Swiss-Webster mouse at 5 mg/kg, ip by photocell cage test relative to control; assay type: functional; details: route intraperitoneal; in short: as §2
Mus musculus [21] = experiment: Depression of spontaneous motor activity in Swiss-Webster mouse at 10 mg/kg, ip by photocell cage test relative to control; assay type: functional; details: route intraperitoneal; in short: as §2
Rattus norvegicus [22] = species: Rattus norvegicus; experiment: Reduction in respiration rate in Wistar rat; assay type: functional, organism-based; in short: as §1
Rattus norvegicus [23] = experiment: Increase in motor activity in Wistar rat at 5 to 30 mg/kg, ip; assay type: functional, organism-based; in short: as §1
Mus musculus [24] = experiment: Depression of forced motor activity in Swiss-Webster mouse at 10 mg/kg, ip after 30 mins by rotarod test relative to control; assay type: functional; details: route intraperitoneal; in short: as §3

Row | Structure (SMILES) | Activity (Mus musculus [7]) [%] | Activity (Mus musculus [9]) [%] | Activity (Mus musculus [10]) [%] | LD50 at 168 h [11] [mg/kg] | Activity (Mus musculus [12]) [%] | Activity (Mus musculus [14]) | Activity (Mus musculus [16]) [%] | Activity (Mus musculus [17]) [%] | also measured
1 | O[C@]1(c2ccc(Cl)cc2)CCN2CCCCC2C1 (some centres not stated) | 18.1 | 71.3 | 26.7 | 229 | 19.4 | Dose-dependent effect |  |  | Activity (Rattus norvegicus [1]): Active; Activity (Mus musculus [2]): 2.6%; T (Rattus norvegicus [3]): 1 °C; Activity (Rattus norvegicus [4]): Active; Activity (Mus musculus [5]): 9.7%; Activity (Rattus norvegicus [6]): Active; Activity (Mus musculus [8]): Dose-dependent effect; Activity (Rattus norvegicus [13]): Active; Activity (Rattus norvegicus [15]): Active
2 | O[C@]1(c2ccc(C(F)(F)F)cc2)CCN2CCCCC2C1 (single isomer, unassigned) | 17.5 | 100.6 | 31.5 | 125 | 39.3 | Dose-dependent effect | 90 | 115.2 | 
3 | O[C@]1(c2cccc(Cl)c2)CCN2CCCCC2C1 (single isomer, unassigned) | 74.3 | 83.6 | 34.3 | 134 | 89.9 |  |  | 88.6 | 
4 | O[C@]1(c2cccc(C(F)(F)F)c2)CCN2CCCCC2C1 (single isomer, unassigned) | 35.4 | 98.1 | 56.6 | 137 | 45.1 | Dose-dependent effect | 70.3 | 107.2 | 
5 | O[C@@]1(c2ccc(Cl)cc2)CCN2CCCCC2C1 (single isomer, unassigned) |  | 87.6 |  | 67.5 | 22.5 |  |  |  | Activity (Mus musculus [18]): 105.9%; Activity (Rattus norvegicus [19]): Active; Activity (Mus musculus [20]): 526.8%; Activity (Mus musculus [21]): 439.6%; Activity (Rattus norvegicus [22]): Active; Activity (Rattus norvegicus [23]): inactive; Activity (Mus musculus [24]): 101.9%
